The text below walks through data of ChEMBL document CHEMBL1144020, “Development of prodrug 4-chloro-3-(5-methyl-3-{[4-(2-pyrrolidin-1-ylethoxy)phenyl]amino}-1,2,4-benzotriazin-7-yl)phenyl benzoate (TG100801): a topically administered therapeutic candidate in clinical trials for the treatment of age-related macular degeneration” (J Med Chem, 2008).

The nature of the series: Stability at 120 degC after 1 hr. Type of series: physicochemical. As to conditions: read-out: Stability. In outline: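 Prodrugs at 0.5% in 0.5% HPMC/5% dextrose, pH 6.7, in closed vials, autoclaved at 120 °C for 1 h. After cooling, percent remaining was assessed by reverse-phase HPLC with diode-array and ELSD detection.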

With `Cc1cc(-c2cc(OC(=O)c3cccnc3)ccc2Cl)cc2nnc(Nc3ccc(OCCN4CCCC4)cc3)nc12`, the remaining at 1 h was 50%.

Take `CC(=O)Oc1ccc(Cl)c(-c2cc(C)c3nc(Nc4ccc(OCCN5CCCC5)cc4)nnc3c2)c1`: the remaining at 1 h was below 20%. For `Cc1cc(-c2cc(OC(=O)C(C)C)ccc2Cl)cc2nnc(Nc3ccc(OCCN4CCCC4)cc3)nc12` the value was 50%. Regarding `Cc1cc(-c2cc(OC(=O)CN)ccc2Cl)cc2nnc(Nc3ccc(OCCN4CCCC4)cc3)nc12`, the remaining at 1 h is below 20%.
